Source: paper PMC11345372 (ESMO Open, 2024)
Entries after “also recorded” stand apart in the source; their conditions may differ. Read-outs that look alike come from different tables or passages of the source.

Assays:
[1] = tested on: advanced solid tumors; test: Antitumor activity per RECIST v1.1; type: in vivo, human
How it was run: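 Open-label phase I/Ib in adults (≥18 y, ECOG ≤2, RECIST-measurable disease, progressed on or intolerant to standard care). The TLR-7 agonist, 100-600 μg, was given intratumorally on days 1 and 15 of 28-day cycles 1-2 and 5-6, with a pause in cycles 3-4. Combination patients also received anti-PD-1 antibody 400 mg IV over 30 min Q4W. ORR and DCR (CR+PR+SD) are given with 90% Clopper–Pearson exact CIs. PFS uses Kaplan–Meier with median, 90% CI and landmark rates.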

[2] = Serum pharmacokinetics after intratumoral LHC165, LC-MS/MS, non-compartmental; type: in vivo, human
How it was run: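 Serum concentrations of the TLR-7 agonist were measured by validated LC-MS/MS after intratumoral dosing at 100-600 μg Q2W. Dosing was alone or with anti-PD-1 antibody 400 mg IV Q4W. Parameters (Cmax, AUClast, terminal t½) were derived by non-compartmental analysis on C1D1 and C2D15. Geometric CV% was reported.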

[3] = tested on: adult patients with advanced solid tumors
[4] = tested on: adult patients with advanced solid tumors; test: Dose escalation: DLT, MTD and recommended dose for expansion; type: in vivo, human
How it was run: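 Escalation was guided by an adaptive Bayesian hierarchical logistic regression model with escalation-with-overdose-control. Dosing started at 100 μg and tested 100, 200, 400 and 600 μg intratumoral TLR-7 agonist biweekly, alone or with anti-PD-1 antibody 400 mg IV on day 1 of each 28-day cycle. AEs were graded by CTCAE v4.03. All treated patients formed the safety set. Data cut-off was 30 June 2022.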

[5] = tested on: advanced solid tumors; test: Antitumor activity per iRECIST; type: in vivo, human; conditions: all patients, groups pooled
How it was run: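 Adults with advanced solid tumours received the TLR-7 agonist intratumorally, 100-600 μg on days 1 and 15 of 28-day cycles 1-2 and 5-6, alone or with anti-PD-1 antibody 400 mg IV Q4W. Response was assessed per iRECIST. iORR and iDCR are given with 90% Clopper–Pearson exact CIs. iPFS was estimated by Kaplan–Meier with median, 90% CI and 3-24-month rates, summarised by treatment group.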

[6] = Aluminum level monitoring; type: in vivo, human; conditions: for Aluminum level, mean (standard deviation): baseline 0.26 (0.088)
[7] = tested on: patients with solid tumors; conditions: IT; including grade 3/4 cytokine release syndrome, pyrexia, fatigue, chills, decreased lymphocyte count, nausea, injection-site pain; cited from earlier work
[8] = tested on: advanced anaplastic thyroid carcinoma; conditions: immune-related response criteria; cited from earlier work
[9] = RECIST v1.1, all patients N = 45 (SA and combination groups pooled)
[10] = RECIST v1.1, all patients, groups pooled
[11] = RECIST v1.1, by treatment group
[12] = RECIST v1.1, by treatment group (SA n = 21; combination n = 24)
[13] = all grades, all patients N = 45 (SA and combination groups pooled)
[14] = all grades, by treatment group (SA n = 21; combination n = 24)
[15] = grade ≥3, all patients N = 45 (SA and combination groups pooled)
[16] = grade ≥3, by treatment group (SA n = 21; combination n = 24)
[17] = overall, 45 patients, groups pooled

## Cc1cc(OCCOCCC(F)(F)P(=O)(O)O)ccc1CCc1cnc2c(N)nc3cc(CCC(=O)O)ccc3c2c1 [LHC165]
[1]; RECIST v1.1, Kaplan–Meier, by treatment group, listed as LHC165 SA
  Median PFS: 1.4 months
[1]; [9]
  Best overall response: CR: 0 n (%)
  Best overall response: PD: 27 (60.0) n (%)
  Best overall response: PR: 3 (6.7) n (%)
  Best overall response: SD: 5 (11.1) n (%)
  Best overall response: Unknown: 10 (22.2) n (%)
  DCR (CR + PR + SD): 8 (17.8) n (%)
  ORR (CR + PR): 3 (6.7) n (%)
[1]; [10]
  DCR / disease control: 17.8%
  ORR (CR + PR) across all tumor types: 6.7%
[1]; [11]
  Best overall response PD: 66.7%
  Best overall response PR: 4.8%
  Best overall response unknown (UNK): 28.6%
[1]; [12]
  Best overall response: CR: 0 n (%)
  Best overall response: PD: 14 (66.7) n (%)
  Best overall response: PR: 1 (4.8) n (%)
  Best overall response: SD: 0 n (%)
  Best overall response: Unknown: 6 (28.6) n (%)
  DCR (CR + PR + SD): 1 (4.8) n (%)
  ORR (CR + PR): 1 (4.8) n (%)
[1]; RECIST v1.1, responders by treatment group
  DOR, median (range): 3.81 (3.8-3.8) months
[1]; RECIST v1.1, responders, all patients (SA and combination groups pooled)
  DOR, median (range): 13.77 (3.8-29.7) months
[1]; all patients, groups pooled
  Overall median PFS: 1.7 months
[1]; by treatment group
  Patients who discontinued study treatment due to progressive disease: 71.4%
[2]; 100-600 μg IT
  Dose dependence of Cmax and AUClast: increased in a dose-dependent manner
[2]; Cmax and AUClast between C1D1 and C2D15 comparable
  Accumulation in serum LHC165 after multiple IT injections: No accumulation
[2]; comparable exposure between SA and combination groups
  Drug–drug interaction between LHC165 and spartalizumab: No evidence of drug–drug interaction
[3]; 40 of 45 patients, SA and combination groups pooled
  Patients with at least one AE of any grade, regardless of relationship with LHC165 or spartalizumab: 88.9%
[3]; 45 patients, groups pooled
  Most common non-SAE: anemia: 24.4%
  Most common non-SAE: pyrexia: 37.8%
  Patients with at least one SAE, regardless of relationship: 22.2%
  SAE suspected to be related to LHC165 and spartalizumab: grade 3 pancreatitis: 2.2%
  SAE suspected to be related to the study drug: grade 3 pancreatitis, number of patients: 1 n
[3]; across all dose levels, 16 of 45 patients, groups pooled
  Patients with treatment-related AEs (TRAEs, all grades): 35.6%
[3]; across all dose levels, 40 of 45 patients, groups pooled
  Patients with non-SAEs (≥10%): 88.9%
[3]; all 45 patients, groups pooled
  Drug-related AE: asthenia: 4.4%
  Drug-related AE: chills: 11.1%
  Drug-related AE: pruritus: 13.3%
  Drug-related AE: pyrexia: 22.2%
[3]; [13]
  Asthenia, treatment-related AE: 2 (4.4) n (%)
  Chills, treatment-related AE: 5 (11.1) n (%)
  Pruritus, treatment-related AE: 6 (13.3) n (%)
  Pyrexia, treatment-related AE: 10 (22.2) n (%)
  TRAEs leading to discontinuation: pancreatitis: 1 (2.2) n (%)
  ≥1 AE suspected to be related to LHC165 or spartalizumab: 16 (35.6) n (%)
[3]; [14]
  Asthenia, treatment-related AE: 0 n (%)
  Chills, treatment-related AE: 1 (4.8) n (%)
  Pruritus, treatment-related AE: 0 n (%)
  Pyrexia, treatment-related AE: 2 (9.5) n (%)
  TRAEs leading to discontinuation: pancreatitis: 0 n (%)
  ≥1 AE suspected to be related to LHC165 or spartalizumab: 2 (9.5) n (%)
[3]; by treatment group (2 of 21; 14 of 24)
  Patients with one or more TRAE: 9.5%
[3]; by treatment group (SA n = 21; combination n = 24)
  Patients with at least one treatment permanent discontinuation by reason: adverse event: 2 (9.5) n (%)
[3]; by treatment group, SA: hypotension, not related, combination: pancreatitis, DLT
  Patients who discontinued study treatment due to AE: 4.8%
[3]; by treatment group, not related to treatment (respiratory failure; fatal septic shock)
  Patients who discontinued study treatment due to death: 4.8%
[3]; [15]
  Asthenia, treatment-related AE: 0 n (%)
  Chills, treatment-related AE: 0 n (%)
  Pruritus, treatment-related AE: 0 n (%)
  Pyrexia, treatment-related AE: 0 n (%)
  TRAEs leading to discontinuation: pancreatitis: 1 (2.2) n (%)
  ≥1 AE suspected to be related to LHC165 or spartalizumab: 0 n (%)
[3]; [16]
  Asthenia, treatment-related AE: 0 n (%)
  Chills, treatment-related AE: 0 n (%)
  Pruritus, treatment-related AE: 0 n (%)
  Pyrexia, treatment-related AE: 0 n (%)
  TRAEs leading to discontinuation: pancreatitis: 0 n (%)
  ≥1 AE suspected to be related to LHC165 or spartalizumab: 0 n (%)
[3]; [17]
  AE leading to dose interruption or dose adjustment: aspartate aminotransferase increased: 4.4%
  Patients with at least one AE leading to dose interruption or dose adjustment: 11.1%
  Patients with at least one AE leading to treatment discontinuation: 4.4%
[3]; overall, 45 patients, groups pooled, each term
  AEs leading to dose interruption or dose adjustment, each of: alanine aminotransferase increased, fatigue, gastroesophageal reflux disease, hyponatremia, suspected COVID-19: 2.2%
[4]; LHC165 100-600 μg biweekly IT, SA and with spartalizumab 400 mg Q4W
  MTD: No maximum tolerated dose was reached; also recorded: not reached
[4]; biweekly IT, as SA and in combination with spartalizumab 400 mg Q4W
  Recommended dose for expansion (RDE): 600 µg
[4]; combination: two episodes of grade 3 pancreatitis at LHC165 400 μg
  DLTs observed during dose escalation: No DLTs
[5]
  Overall median immune-related PFS (iPFS): 1.7 months
[6]; LHC165 adsorbed to aluminum hydroxide
  AEs specific to aluminum toxicity: No AEs specific to aluminum toxicity were reported
[6]; cycle 1 day 15 (C1D15)
  Aluminum level, mean (standard deviation): 0.24 (0.087) μmol/L
[6]; end of treatment
  Aluminum level, mean (standard deviation): 0.30 (0.128) μmol/L
[6]; mild elevation levels >1.85 μmol/L
  Maximum observed aluminum value during the study: 0.520 µmol

## CCCCCCCCCCCCCCCCCC(=O)NCCCCOn1c(CCCC)nc2c(N)nc3ccccc3c21 [MEDI9197]
[7]
  Toxicities: tolerable toxicities

B1: spartalizumab: humanized immunoglobulin G4 (IgG4) anti-programmed cell death protein-1 (anti–PD-1) monoclonal antibody (antibody, chains of the INN, looked up, V domains shown)
VH: EVQLVQSGAEVKKPGESLRISCKGSGYTFTTYWMHWVRQATGQGLEWMGNIYPGTGGSNFDEKFKNRVTITADKSTSTAYMELSSLRSEDTAVYYCTRWTTGTGAYWGQGTTVTVSS
VL: EIVLTQSPATLSLSPGERATLSCKSSQSLLDSGNQKNFLTWYQQKPGQAPRLLIYWASTRESGVPSRFSGSGSGTDFTFTISSLEAEDAATYYCQNDYSYPYTFGQGTKVEIK
[8]
  Overall response rate (ORR): 24%
